ChEMBL document CHEMBL2016487, “Pyrazolopyrimidines as dual Akt/p70S6K inhibitors” (Bioorg Med Chem Lett, 2012)

Experiments:
[1] = biological target: T1, Ribosomal protein S6 kinase beta-1 (Homo sapiens, UniProt P23443); experiment: Inhibition of p70S6K after 3 hrs by luciferase based chemiluminescence assay
[2] = biological target: T2, RAC-alpha serine/threonine-protein kinase (Homo sapiens, UniProt P31749); experiment: Inhibition of AKT1-mediated GSK3beta phosphorylation in human PC3 cells after 3 hrs by chemiluminescence assay; type: cell-based, PC-3
Summary of the method: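 PC-3 cells seeded at 7.5 × 10³ cells/well, grown 24 h, then serum-starved 24 h. Compound treatment 3 h in triplicate (0.2% DMSO final), followed by 100 ng/ml IGF1 for 30 min. Fixed and processed as a cell ELISA using anti-phospho-GSK3β (S9) and anti-total-GSK3β antibodies, chemiluminescent read-out.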

[3] = Oral bioavailability in rat at 2.5 mg/kg; type: ADME, organism-based; details: in vivo
[4] = Cmax in rat at 2.5 mg/kg, po; type: ADME, organism-based; design: dose 2.5 mg/kg, route oral; details: in vivo
[5] = biological target: T1, Ribosomal protein S6 kinase beta-1; experiment: Inhibition of p70S6K-mediated ribosomal protein S6 phosphorylation in human A549 cells after 3 hrs by chemiluminescence assay; type: cell-based
Summary of the method: (§1)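 A549 or PC-3 cells seeded at 7.5 × 10³ cells/well in DMEM with heat-inactivated 10% FBS, 1% penicillin–streptomycin, 1% non-essential amino acids, grown 48 h at 37 °C, 5% CO₂. Treated 3 h with compound at 1.2–300 nM, triplicate, 0.2% DMSO final. Fixed in 4% formaldehyde, blocked, probed with anti-phospho-S6 (Ser240/244) and anti-total-S6 overnight at 4 °C, chemiluminescent read-out.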

[6] = Half life in rat at 2.5 mg/kg, iv; type: ADME, organism-based; design: dose 2.5 mg/kg, route intravenous; details: in vivo
[7] = Volume of distribution in rat at 2.5 mg/kg; type: ADME, organism-based; design: dose 2.5 mg/kg; details: in vivo
[8] = biological target: T1, Ribosomal protein S6 kinase beta-1; experiment: Inhibition of p70S6K-mediated ribosomal protein S6 phosphorylation in human PC3 cells after 3 hrs by chemiluminescence assay; type: cell-based, PC-3; summary of the method: as §1
[9] = Clearance in rat at 2.5 mg/kg; type: ADME, organism-based; design: dose 2.5 mg/kg; details: in vivo
[10] = Plasma concentration in mouse at 100 mg/kg after 1 hr; type: ADME, organism-based; design: dose 100 mg/kg
Summary of the method: (§2)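 Mouse plasma levels measured 1 and 4 h after a 100 mg/kg dose.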

[11] = biological target: T2, RAC-alpha serine/threonine-protein kinase; experiment: Inhibition of AKT1 after 3 hrs by luciferase based chemiluminescence assay
Rattus norvegicus [12] = experiment: Dose normalized AUC in rat at 2.5 mg/kg, po; type: ADME, organism-based; design: dose 2.5 mg/kg, route oral; details: in vivo
Rattus norvegicus [13] = experiment: Dose normalized AUC in rat at 2.5 mg/kg, iv; type: ADME, organism-based; design: dose 2.5 mg/kg, route intravenous; details: in vivo
[14] = Plasma concentration in mouse at 100 mg/kg after 4 hrs; type: ADME, organism-based; design: dose 100 mg/kg; summary of the method: as §2
[15] = Half life in rat at 2.5 mg/kg, po; type: ADME, organism-based; design: dose 2.5 mg/kg, route oral; details: in vivo
[16] = Cmax in rat at 2.5 mg/kg, iv; type: ADME, organism-based; design: dose 2.5 mg/kg, route intravenous; details: in vivo
[17] = Cmax in monkey at 3 mg/kg, iv; type: ADME, organism-based, Macaca mulatta; design: dose 3 mg/kg, route intravenous; details: rhesus monkey, in vivo
PC-3 [18] = experiment: Inhibition of ribosomal protein S6 phosphorylation in human PC3 cells xenografted model at 100 mg/kg bid; type: functional
Summary of the method: (§3)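 PC-3 prostate carcinoma model; compound given at 100 mg/kg bid, five doses in total before phospho-S6, phospho-GSK3β and phospho-PRAS40 levels were measured.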

[19] = Clearance in dog at 3 mg/kg; type: ADME, organism-based, Canis lupus familiaris; design: dose 3 mg/kg; details: in vivo
[20] = Oral bioavailability in dog at 3 mg/kg; type: ADME, organism-based, Canis lupus familiaris; details: in vivo
[21] = Half life in dog at 3 mg/kg, po; type: ADME, organism-based, Canis lupus familiaris; design: dose 3 mg/kg, route oral; details: in vivo
[22] = Cmax in dog at 3 mg/kg, iv; type: ADME, organism-based, Canis lupus familiaris; design: dose 3 mg/kg, route intravenous; details: in vivo
[23] = Cmax in monkey at 3 mg/kg, po; type: ADME, organism-based, Macaca mulatta; design: dose 3 mg/kg, route oral; details: rhesus monkey, in vivo
[24] = Volume of distribution in dog at 3 mg/kg; type: ADME, organism-based, Canis lupus familiaris; design: dose 3 mg/kg; details: in vivo
[25] = Cmax in dog at 3 mg/kg, po; type: ADME, organism-based, Canis lupus familiaris; design: dose 3 mg/kg, route oral; details: in vivo
[26] = Half life in dog at 3 mg/kg, iv; type: ADME, organism-based, Canis lupus familiaris; design: dose 3 mg/kg, route intravenous; details: in vivo
[27] = Volume of distribution in monkey at 3 mg/kg; type: ADME, organism-based, Macaca mulatta; design: dose 3 mg/kg; details: rhesus monkey, in vivo
PC-3 [28] = experiment: Inhibition of PRAS40 phosphorylation in human PC3 cells xenografted model at 100 mg/kg bid; type: functional; summary of the method: as §3
Canis familiaris [29] = experiment: Dose normalized AUC in dog at 3 mg/kg, po; type: ADME, organism-based, Canis lupus familiaris; design: dose 3 mg/kg, route oral; details: in vivo
Rhesus monkey [30] = experiment: Dose normalized AUC in monkey at 3 mg/kg, iv; type: ADME, organism-based, Macaca mulatta; design: dose 3 mg/kg, route intravenous; details: in vivo
[31] = Half life in monkey at 3 mg/kg, iv; type: ADME, organism-based, Macaca mulatta; design: dose 3 mg/kg, route intravenous; details: rhesus monkey, in vivo
[32] = Clearance in monkey at 3 mg/kg; type: ADME, organism-based, Macaca mulatta; design: dose 3 mg/kg; details: rhesus monkey, in vivo
PC-3 [33] = experiment: Inhibition of GSK3beta phosphorylation in human PC3 cells xenografted model at 100 mg/kg bid; type: functional; summary of the method: as §3
[34] = Oral bioavailability in monkey at 3 mg/kg; type: ADME, organism-based, Macaca mulatta; details: rhesus monkey, in vivo
PC-3 [35] = experiment: Anticancer activity against human PC3 prostate tumor cell xenografted model at 50 mg/kg, po qd for 15 days; type: functional; details: PC-3, 360 h, read-out: TGI
Summary of the method: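 PC-3 xenograft efficacy study; oral dosing at 50 mg/kg qd for 15 days, tumor growth inhibition determined.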

Canis familiaris [36] = experiment: Dose normalized AUC in dog at 3 mg/kg, iv; type: ADME, organism-based, Canis lupus familiaris; design: dose 3 mg/kg, route intravenous; details: in vivo
Rhesus monkey [37] = experiment: Dose normalized AUC in monkey at 3 mg/kg, po; type: ADME, organism-based, Macaca mulatta; design: dose 3 mg/kg, route oral; details: in vivo
A549 [38] = experiment: Anticancer activity against human A549 cell xenografted model at 100 mg/kg, po qd for 2 days every 4 days; type: functional; details: read-out: TGI
Summary of the method: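 A549 xenograft; oral dosing at 50 mg/kg qd, or 100 mg/kg qd for two days every 4 days; tumor growth inhibition determined.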

A549 [39] = experiment: Anticancer activity against human A549 cell xenografted model at 50 mg/kg, po qd for 2 days every 4 days; type: functional; details: read-out: TGI
[40] = Half life in monkey at 3 mg/kg, po; type: ADME, organism-based, Macaca mulatta; design: dose 3 mg/kg, route oral; details: rhesus monkey, in vivo
[41] = Drug metabolism in mouse liver microsomes at 15 uM after 30 mins; type: ADME, Microsome; details: read-out: Drug metabolism
Summary of the method: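 Mouse liver microsomes at 0.5 mg/mL, incubated 30 min with compound at 15 µM; value reported as % conversion.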

T1 sequence (P23443 whole entry): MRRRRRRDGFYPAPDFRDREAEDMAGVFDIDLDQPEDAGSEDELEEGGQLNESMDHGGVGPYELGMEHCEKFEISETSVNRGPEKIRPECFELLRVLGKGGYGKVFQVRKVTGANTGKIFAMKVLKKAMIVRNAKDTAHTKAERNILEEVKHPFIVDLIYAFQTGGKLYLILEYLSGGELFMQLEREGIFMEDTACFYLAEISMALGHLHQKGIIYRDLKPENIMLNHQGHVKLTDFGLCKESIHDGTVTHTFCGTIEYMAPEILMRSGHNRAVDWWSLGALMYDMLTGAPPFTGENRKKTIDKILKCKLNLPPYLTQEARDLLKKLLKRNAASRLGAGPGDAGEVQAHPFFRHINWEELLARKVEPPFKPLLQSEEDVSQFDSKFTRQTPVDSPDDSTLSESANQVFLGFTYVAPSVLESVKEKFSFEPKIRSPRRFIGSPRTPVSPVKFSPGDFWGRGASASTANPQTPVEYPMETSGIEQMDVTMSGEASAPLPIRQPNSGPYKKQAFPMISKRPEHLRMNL
T2 sequence (P31749 whole entry): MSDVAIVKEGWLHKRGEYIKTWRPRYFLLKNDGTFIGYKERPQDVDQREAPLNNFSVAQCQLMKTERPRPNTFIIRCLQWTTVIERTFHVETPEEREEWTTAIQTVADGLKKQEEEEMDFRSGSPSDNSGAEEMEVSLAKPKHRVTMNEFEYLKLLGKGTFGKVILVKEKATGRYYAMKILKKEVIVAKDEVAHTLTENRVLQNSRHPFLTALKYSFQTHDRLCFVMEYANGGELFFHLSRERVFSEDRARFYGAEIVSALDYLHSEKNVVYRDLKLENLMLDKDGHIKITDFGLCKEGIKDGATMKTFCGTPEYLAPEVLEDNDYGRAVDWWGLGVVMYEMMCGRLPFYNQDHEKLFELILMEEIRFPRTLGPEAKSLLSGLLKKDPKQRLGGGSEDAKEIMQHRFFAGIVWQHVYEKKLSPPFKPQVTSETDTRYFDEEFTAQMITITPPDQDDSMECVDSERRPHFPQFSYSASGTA

Cc1c(NCCN2CCCC2)cc(COCC(F)(F)F)cc1N1CCN(c2ncnc3[nH]nc(Br)c23)CC1
IC50 [1]: 2 nM | IC50 [2]: 730 nM | bioavailability [3]: 11% | Cmax [4]: 20 nM | IC50 [5]: 17 nM | half-life [6]: 2.1 h | Vd [7]: 9.7 L/kg | IC50 [8]: 66 nM | clearance [9]: 63.5 mL/min/kg | concentration at 1 h [10]: 1200 nM | IC50 [11]: 8 nM | AUC/dose (Rattus norvegicus [12]): 0.05 µM·kg·h/mg | AUC/dose (Rattus norvegicus [13]): 0.43 µM·kg·h/mg | concentration at 4 h [14]: 1200 nM | half-life [15]: 1.4 h | Cmax [16]: 390 nM

Cc1c(NCCN2CCCC2)cc(C(=O)CCC(F)(F)F)cc1N1CCN(c2ncnc3[nH]nc(Br)c23)CC1 [XL-418]
Cmax [17]: 580 nM | IC50 [1]: 2 nM | inhibition in vivo at 100 mg/kg (PC-3 [18]): 90% | IC50 [2]: 194 nM | clearance [19]: 26 mL/min/kg | bioavailability [3]: 35% | Cmax [4]: 40 nM | IC50 [5]: 30 nM | half-life [6]: 3.5 h | bioavailability [20]: 58% | half-life [21]: 10.4 h | Vd [7]: 12.9 L/kg | IC50 [8]: 55 nM | Cmax [22]: 210 nM | Cmax [23]: 400 nM | Vd [24]: 17 L/kg | Cmax [25]: 100 nM | clearance [9]: 45.4 mL/min/kg | concentration at 1 h [10]: 1600 nM | IC50 [11]: 1 nM | half-life [26]: 7.5 h | AUC/dose (Rattus norvegicus [12]): 0.17 µM·kg·h/mg | Vd [27]: 6.9 L/kg | inhibition in vivo at 100 mg/kg (PC-3 [28]): 76% | AUC/dose (Canis familiaris [29]): 0.54 µM·kg·h/mg | AUC/dose (Rhesus monkey [30]): 1.22 µM·kg·h/mg | half-life [31]: 6.1 h | AUC/dose (Rattus norvegicus [13]): 0.64 µM·kg·h/mg | clearance [32]: 20.5 mL/min/kg | inhibition in vivo at 100 mg/kg (PC-3 [33]): 46% | bioavailability [34]: 77% | inhibition in vivo at 50 mg/kg (PC-3 [35]): 52% | AUC/dose (Canis familiaris [36]): 0.95 µM·kg·h/mg | AUC/dose (Rhesus monkey [37]): 0.94 µM·kg·h/mg | concentration at 4 h [14]: 3100 nM | inhibition in vivo at 100 mg/kg (A549 [38]): 96% | half-life [15]: 7.9 h | inhibition in vivo at 50 mg/kg (A549 [39]): 71% | half-life [40]: 6.4 h | Cmax [16]: 330 nM

CCc1n[nH]c2ncnc(N3CCN(c4cc(Cl)cc(NCCN5CCCC5)c4C)CC3)c12
IC50 [1]: 3 nM | IC50 [2]: 3590 nM | IC50 [5]: 80 nM | IC50 [8]: 832 nM | IC50 [11]: 434 nM | metabolised at 0.5 h, 15 µM [41]: 18%
